Measurements taken from ChEMBL document CHEMBL3997791, “Nanomolar-Potency Aminophenyl-1,3,5-triazine Activators of the Cystic Fibrosis Transmembrane Conductance Regulator (CFTR) Chloride Channel for Prosecretory Therapy of Dry Eye Diseases” (J Med Chem, 2017).
The source made the active and inactive calls. The calls are words filed in the database; no cut-off is given here.

Tests used:
[1] = Metabolic stability in rat hepatic microsomes assessed as parent compound remaining at 5 uM after 60 mins in presence of NADPH by LC-MS analysis; assay type: ADME, Microsome; conditions: liver microsomes, read-out: Stability
Procedure, shortened: (§1)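 Compound at 5 μM incubated at 37 °C with rat liver microsomes (1 mg/mL) in potassium phosphate buffer with 1 mM NADPH; quenched with ice-cold EtOAc, centrifuged, supernatant analysed by LC/MS (C18, water/acetonitrile with 0.1% formic acid gradient, UV 254 nm) for parent remaining; mean ± SEM, n = 3.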

[2] = biological target: T1, Cystic fibrosis transmembrane conductance regulator (Homo sapiens, UniProt P13569); experiment: Activation of CFTR in human primary bronchial epithelial cells assessed as increase in short-circuit current up to 10 uM measured after 10 mins in absence of forskolin by voltage clamp method
T1 sequence (P13569 whole entry, looked up): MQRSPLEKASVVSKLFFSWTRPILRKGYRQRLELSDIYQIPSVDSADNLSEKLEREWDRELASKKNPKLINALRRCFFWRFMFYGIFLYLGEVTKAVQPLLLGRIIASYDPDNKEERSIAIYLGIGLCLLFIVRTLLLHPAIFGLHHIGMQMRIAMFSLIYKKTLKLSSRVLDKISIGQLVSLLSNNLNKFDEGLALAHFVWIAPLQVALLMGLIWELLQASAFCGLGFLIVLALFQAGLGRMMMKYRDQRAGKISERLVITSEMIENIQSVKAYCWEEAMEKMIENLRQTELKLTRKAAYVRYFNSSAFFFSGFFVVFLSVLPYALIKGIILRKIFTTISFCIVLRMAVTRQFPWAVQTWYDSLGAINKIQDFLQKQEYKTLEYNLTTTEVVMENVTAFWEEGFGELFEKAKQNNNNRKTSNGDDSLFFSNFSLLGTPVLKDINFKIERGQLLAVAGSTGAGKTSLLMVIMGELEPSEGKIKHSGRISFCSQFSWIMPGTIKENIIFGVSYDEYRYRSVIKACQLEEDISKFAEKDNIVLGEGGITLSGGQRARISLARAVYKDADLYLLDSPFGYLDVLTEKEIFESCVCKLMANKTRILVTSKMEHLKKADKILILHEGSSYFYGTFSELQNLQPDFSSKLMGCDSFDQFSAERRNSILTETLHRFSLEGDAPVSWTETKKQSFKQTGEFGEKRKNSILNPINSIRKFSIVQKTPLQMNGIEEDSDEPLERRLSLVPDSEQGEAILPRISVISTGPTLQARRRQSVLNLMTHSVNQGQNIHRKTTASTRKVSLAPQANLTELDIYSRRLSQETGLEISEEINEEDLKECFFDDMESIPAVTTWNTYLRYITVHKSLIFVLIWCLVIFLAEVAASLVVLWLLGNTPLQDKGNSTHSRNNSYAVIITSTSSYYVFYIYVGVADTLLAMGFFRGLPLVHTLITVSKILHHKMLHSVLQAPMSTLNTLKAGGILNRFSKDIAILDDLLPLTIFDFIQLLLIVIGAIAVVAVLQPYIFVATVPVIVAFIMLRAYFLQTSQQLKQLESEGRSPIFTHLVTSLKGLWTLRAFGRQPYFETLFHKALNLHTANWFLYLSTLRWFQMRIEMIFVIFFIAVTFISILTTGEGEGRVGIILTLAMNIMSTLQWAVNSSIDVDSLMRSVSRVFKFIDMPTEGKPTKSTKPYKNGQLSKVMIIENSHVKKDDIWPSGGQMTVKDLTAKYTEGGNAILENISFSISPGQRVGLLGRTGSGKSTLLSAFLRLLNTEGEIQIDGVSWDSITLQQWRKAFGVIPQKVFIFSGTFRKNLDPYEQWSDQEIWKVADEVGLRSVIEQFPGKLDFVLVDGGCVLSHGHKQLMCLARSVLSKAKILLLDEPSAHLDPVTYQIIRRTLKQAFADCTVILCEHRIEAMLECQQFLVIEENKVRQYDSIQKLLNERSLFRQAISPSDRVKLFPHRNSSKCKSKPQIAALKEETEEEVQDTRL

[3] = biological target: T1, Cystic fibrosis transmembrane conductance regulator; experiment: Activation of CFTR in human primary bronchial epithelial cells assessed as increase in forskolin-stimulated short-circuit current at 0.1 uM preincubated for 10 mins followed by forskolin addition by voltage clamp method
Mus musculus = experiment: Induction of tear secretion in mouse assessed as minimum compound concentration required to show maximum effect administered as single topical dose at 1 to 3 hrs post dose by phenol red thread test; assay type: functional
Procedure, shortened: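 Dose-response in mice: single ocular doses of varied amounts (down to 25 pmol) in 2.5 μL ophthalmic vehicle to both eyes, vehicle control. Tear volume by phenol red thread (10 s, lateral canthus, isoflurane anesthesia) before and at timed points after dosing; 5 mice, 10 eyes per condition.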

[4] = Metabolic stability in rat hepatic microsomes assessed as parent compound remaining at 5 uM after 15 mins in presence of NADPH by LC-MS analysis; assay type: ADME, Microsome; conditions: liver microsomes, read-out: Stability; procedure, shortened: as §1

Row | SMILES | remaining at 1 h, 5 µM [1] [%] | Activity [2] | Activity [3] | Activity (Mus musculus) [pmol] | remaining at […], 5 µM [4] [%]
1 | CCN(CC)c1nc(Nc2ccc3ncsc3c2)nc(OC(C(F)(F)F)C(F)(F)F)n1 | 60 | – | – | – | –
2 | CNc1nc(Nc2ccccc2)nc(OCC(F)(F)C(F)F)n1 | – | inactive | Active | 25 | < 40
